Measured values: PMC3063522 (Journal of agricultural and food chemistry, 2011)
In brackets after ≈: the same amount, converted by molar mass. Entries after “also recorded” stand apart in the source; their conditions may differ.

What was measured:
Cytotoxicity [1] = type: cell-based; conditions: human, SK-MEL malignant melanoma cells
Method in brief: (§1)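 Anti-proliferative assay run alongside four human tumour lines (SK-MEL, KB, BT-549, SK-OV-3) and two noncancerous kidney lines (Vero, LLC-PK11). Doxorubicin served as the positive control.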

Cytotoxicity [2] = type: cell-based; conditions: human, KB oral epidermal carcinoma cells
Method in brief: as §1

Cytotoxicity [3] = type: cell-based; conditions: human, BT-549 breast ductal carcinoma cells
Method in brief: as §1

Cytotoxicity [4] = type: cell-based; conditions: human, SK-OV-3 ovary carcinoma cells
Method in brief: as §1

Cytotoxicity [5] = type: cell-based; conditions: African green monkey, Vero kidney fibroblasts
Method in brief: as §1

Cytotoxicity [6] = type: cell-based; conditions: pig, LLC-PK11 kidney epithelial cells
Method in brief: as §1

[7] = Cytotoxicity towards HL-60 cells in the antioxidant assay; type: cell-based; conditions: human, HL-60 promyelocytic leukemia cells
[8] = Cytotoxicity to RAW 264.7 cells in the iNOS assay; type: cell-based, mouse; conditions: mouse, RAW 264.7 macrophages
Phomopsis viticola = test: Antifungal broth dilution microbioassay, Phomopsis viticola; type: cell-based
Method in brief: (§2)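 Broth microdilution adapted from the NCCLS M27-A yeast method for conidia-forming filamentous plant-pathogenic fungi. The commercial fungicide captan served as the internal standard in every assay. Means were compared by SAS analysis of variance with Fisher's protected LSD. For P. viticola and P. obscurans, activity was read at 120 and 144 h of incubation.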

Botrytis cinerea = test: Antifungal broth dilution microbioassay, Botrytis cinerea; type: cell-based
Method in brief: as §2

mosquito larvae = test: Mosquito larvae toxicity bioassay; type: in vivo; conditions: Figure 4
Method in brief: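 Larval toxicity bioassay, run in triplicate. Controls were untreated, DMSO-acetone carrier, and permethrin as the positive control.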

[9] = system: adult A. aegypti female mosquitoes; test: Adult mosquito topical toxicity assay; type: in vivo; conditions: for Adult mosquito mortality rate ± SD: topical, 3.12 μg per insect, acetone/DMSO control gave 5.8±1.8%
Phomopsis obscurans = test: Antifungal broth dilution microbioassay, Phomopsis obscurans; type: cell-based
Method in brief: as §2

[10] = at the highest concentrations, Figure 2D
[11] = 120 and 144 h (from 120 to 144 h)

Compound	IC50 (Cytotoxicity [1]) [µg/mL]	IC50 (Cytotoxicity [2]) [µg/mL]	IC50 (Cytotoxicity [3]) [µg/mL]	IC50 (Cytotoxicity [4]) [µg/mL]	IC50 (Cytotoxicity [5]) [µg/mL]	IC50 (Cytotoxicity [6]) [µg/mL]	IC50 [7] [µg/mL]	IC50 [8] [µg/mL]	Antifungal activity against P. viticola (Phomopsis viticola; [10])	Growth inhibition of B. cinerea (Botrytis cinerea; 48 h)	Growth inhibition of B. cinerea (Botrytis cinerea; 72 h)	Toxicity to mosquito larvae (mosquito larvae)	Adult mosquito mortality rate ± SD [9]	Adult mosquito mortality ([9]; 6.25 μg/mosquito, positive standard) [%]	Antifungal activity against P. obscurans (Phomopsis obscurans; [11])	Antifungal activity against P. viticola (Phomopsis viticola; 144 h of incubation)	Antifungal activity against P. obscurans (Phomopsis obscurans; 144 h of incubation)
CC(C)=CCC/C(C)=C/Cc1c(O)cc(/C=C/c2ccc(O)cc2O)cc1O [Compound 22, chlorophorin]	> 25	> 25	20 (≈ 52.6 µM)	> 25	15.5 (≈ 40.7 µM)	14.5 (≈ 38.1 µM)	25 (≈ 65.7 µM)	9 (≈ 23.7 µM)	appreciable activity	very high growth inhibition values	very high growth inhibition values	–	–	–	–	–	–
COc1cccc(/C=C/c2ccc(O)cc2)c1 [Compound 13]	> 25	> 25	> 25	> 25	> 25	> 25	4 (≈ 17.7 µM)	19.5 (≈ 86.2 µM)	appreciable activity	–	–	highest activity; also recorded: very low compared to the positive control permethrin	–	–	–	–	–
COc1cccc2c1C(=O)c1c(O)c3c(c(O)c1C2=O)C[C@@](O)(C(=O)CO)C[C@@H]3O[C@H]1C[C@H](N)[C@H](O)[C@H](C)O1 [Doxorubicin, reference compound]	0.8 (≈ 1.47 µM)	1.45 (≈ 2.67 µM)	1.35 (≈ 2.48 µM)	1.3 (≈ 2.39 µM)	> 5	0.9 (≈ 1.66 µM)	0.24 (≈ 0.442 µM)	–	–	–	–	–	–	–	–	–	–
COc1cc(O)cc(/C=C/c2ccccc2)c1 [Compound 19]	> 25	> 25	> 25	> 25	> 25	> 25	18 (≈ 79.5 µM)	12 (≈ 53 µM)	appreciable activity	–	–	highest activity; also recorded: somewhat greater activity	–	–	–	–	–
CC(C)(O)C(O)Cc1c(O)cc(/C=C/c2ccccc2)cc1O (stereo not drawn) [Compound 9, arahypin-4]	> 25	> 25	> 25	> 25	> 25	> 25	> 31.3	> 25	–	–	–	–	10±0.0%	–	–	–	–
CC1(C)C(C=C(Cl)Cl)C1C(=O)OCc1cccc(Oc2ccccc2)c1 (stereo not drawn) [permethrin, reference compound]	–	–	–	–	–	–	–	–	–	–	–	–	–	100	–	–	–
COc1ccc(/C=C/c2cc(O)cc(O[C@@H]3O[C@H](CO)[C@@H](O)[C@H](O)[C@H]3O)c2)cc1O [Compound 23, rhapontin, reference compound]	> 25	> 25	> 25	> 25	> 25	> 25	20 (≈ 47.6 µM)	> 25	–	–	very high growth inhibition values	significantly lower toxicity	–	–	–	–	–
CC(C)/C=C/c1c(O)cc(/C=C/c2ccc(O)c(O)c2)cc1O [Compound 1, arachidin-1]	15 (≈ 48 µM)	4.8 (≈ 15.4 µM)	4.8 (≈ 15.4 µM)	14.5 (≈ 46.4 µM)	12 (≈ 38.4 µM)	2.8 (≈ 8.96 µM)	5.2 (≈ 16.6 µM)	8.3 (≈ 26.6 µM)	–	–	–	–	marginally active	–	did not exhibit any activity	–	–
CC(C)/C=C/c1c(O)cc(/C=C/c2ccccc2)cc1O [Compound 6, arahypin-1]	> 25	> 25	> 25	> 25	> 25	> 25	> 31.3	> 25	–	–	–	–	–	–	highest levels of inhibition	more fungicidal	more fungicidal
CC(C)(O)C(O)Cc1c(O)cc(/C=C/c2ccc(O)cc2)cc1O (stereo not drawn) [Compound 8, arahypin-3]	> 25	> 25	> 25	> 25	> 25	> 25	> 25	> 25	–	–	–	–	marginally active	–	–	–	–
COc1cccc(CCc2ccc(O)cc2)c1 [Compound 17]	> 25	> 25	> 25	> 25	> 25	> 25	9 (≈ 39.4 µM)	> 25	–	–	–	–	–	–	–	–	–
